# Only some compounds are listed: those with a hit (about 1.9% of all), similar ones and a draw of the others.
# CHRM5 agonist: agonists of human muscarinic M5 receptor (CHRM5) | P08912 | activation, % at 3 µM | CHO-K1 hM5 cells, Fluo-8 calcium fluorescence; 0% DMSO wells, 100% maximal acetylcholine response | 0.19% of 360,000 active;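 active means activation above the run's mean over test compounds plus 3 SD, cut at about 23% in these data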;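 further: signal is peak over basal fluorescence ratio across the kinetic read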
# M4 PAM: positive allosteric modulators of human muscarinic M4 receptor. 0.4% of 360,000 active. P08173. AID 624126. activation, % at 3 µM. CHO-K1 hM4/Gqi5, Fluo-8 calcium fluorescence, ACh EC20; 0% = ACh EC20, 100% = maximal ACh;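 active means activation above its plate's cutoff, the mean activation of sample wells plus 3 SD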
# Target sequence (P08173 whole entry, looked up): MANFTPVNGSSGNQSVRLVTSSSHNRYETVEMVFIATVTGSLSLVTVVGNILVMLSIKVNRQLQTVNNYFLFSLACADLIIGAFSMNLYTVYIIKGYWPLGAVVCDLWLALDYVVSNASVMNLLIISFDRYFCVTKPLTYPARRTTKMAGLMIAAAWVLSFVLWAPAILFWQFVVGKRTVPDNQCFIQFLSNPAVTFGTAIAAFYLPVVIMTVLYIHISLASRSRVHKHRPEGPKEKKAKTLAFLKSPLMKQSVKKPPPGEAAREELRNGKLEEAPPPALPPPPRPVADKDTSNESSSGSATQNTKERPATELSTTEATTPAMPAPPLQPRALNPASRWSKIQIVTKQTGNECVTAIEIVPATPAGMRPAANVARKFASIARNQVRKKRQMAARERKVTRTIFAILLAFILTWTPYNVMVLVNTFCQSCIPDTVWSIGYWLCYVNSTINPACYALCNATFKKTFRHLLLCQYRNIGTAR
# CHRM4 antagonist: blocks acetylcholine activation of human M4 receptor; CHO-hM4 cells, ACh EC80, Fluo-8 calcium fluorescence; inhibition, % at 3 µM; 0.73% of 360,000 active; AID 624125;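 active means inhibition above its plate's cutoff, the mean inhibition of sample wells plus 3 SD, cut at about 27% in these data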
# CHRM5 PAM: CHRM5 positive allosteric modulation. CHO-K1 hM5, Fluo-8 calcium, ACh EC20 PAM; 0% = ACh EC20, 100% = ACh EC100. AID 624038. P08912. activation, % at 3 µM. 0.3% of 360,000 active;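 active means activation above the run cutoff, the mean activation of all test compounds plus 3 SD, cut at about 18% in these data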
#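 Assay system – human M5 receptor in CHO-K1 cells · Read-out – % activation, ACh-normalized · Technique – Fluo-8 calcium fluorescence · Dosing – single-point, 3 µM nominal · Incubation – Fluo-8 loading 80 min at 37 °C plus 30 min room temperature · Repeats – singlicate, one well per test compound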
# M5 antag: antagonists of human muscarinic M5 receptor (CHRM5). inhibition, % at 3 µM. 0.59% of 360,000 active. CHO-hM5 cells, Fluo-8 calcium fluorescence, ACh EC80. AID 624040;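 active means inhibition above a per-plate cutoff, the mean of that plate's test compounds plus 3 SD, cut at about 27% in these data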
# CHRM4 agonist: agonists of human muscarinic M4 receptor (CHRM4) | P08173 | CHO-K1 hM4/Gqi5, Fluo-8 calcium fluorescence; vehicle 0%, full acetylcholine response 100% | activation, % at 3 µM | 0.14% of 360,000 active | AID 624127;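 active means activation above the run mean over all test wells plus 3 SD, cut at about 32% in these data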;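 further: peak over basal fluorescence ratio per well then scaled between controls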
# Numbers stand for hits; – = inactive.
SMILES,CHRM5 agonist,M4 PAM,CHRM4 antagonist,CHRM5 PAM,M5 antag,CHRM4 agonist
CCSC1=C(C#N)C(c2ccccc2Cl)C(C(=O)c2cccs2)C(O)(C(F)(F)F)N1 (stereo not drawn),–,–,–,–,–,–
Cc1ccccc1CNC(=O)C1CCC(=O)N(C2CC2)C1 (stereo not drawn),–,–,–,–,–,–
CCN(CC)C(=O)CSc1nc2ccccc2c(=O)n1-c1ccccc1OC,–,36,–,–,–,–
CCOC(=O)c1cc(-c2ccc3c(c2)OCCO3)n[nH]1,–,27,–,–,–,–
COc1ccc(NC(=O)NC2CCCCCCC2)cc1OC,–,–,–,22,–,–
COc1ccc([C@H]2CC(=O)C=C(c3ccccc3-c3ccccc3)C2)cc1,–,–,–,–,–,–
COc1ccccc1CCNC(=O)Cn1c(=O)oc2ccccc21,–,–,–,–,40,–
Cc1ccc(CNc2ccc(N3CCOCC3)cc2)cc1,–,14,–,–,–,–
O=S1(=O)CC(O)C(Nc2ccccc2)C1 (stereo not drawn),–,26,–,42,–,–
COc1ccc(C(=O)Nc2ccc(N3CCN(C(=O)C(C)C)CC3)cc2)cc1[N+](=O)[O-],–,22.7,–,–,–,–
Cc1ccccc1CC1(CO)CCCN(C(=O)c2ccoc2)C1 (stereo not drawn),–,–,–,–,–,–
Cc1ccc(C2CC(c3ccco3)=NN2S(C)(=O)=O)cc1 (stereo not drawn),–,–,–,–,–,–
COC(=O)[C@@H]1C[C@@]2(O)[C@H](O)[C@H](O)[C@H](O)C[C@H]2N1Cc1cc(F)ccc1F,–,28,–,–,–,–
O=C(Nc1ccc(Cl)cc1)Nc1cc([N+](=O)[O-])ccc1F,–,–,–,–,–,–
CCOc1cc(N(CC)CC)ccc1/C=C(/C#N)c1nc2ccccc2[nH]1,–,–,–,–,–,–
Cc1ccc(S(=O)(=O)N2CCC(C(=O)NCCCN3CCCC3=O)CC2)cc1C,–,22,–,–,–,–
CC(C)C12CCC(C(=O)O)C(C1)C(=O)O2 (stereo not drawn),–,–,–,–,–,–
COc1ccc2oc(C(=O)Nc3nccs3)c(C)c2c1,–,–,–,–,–,–
CCc1cc2c(cc3c(=O)n(CC(=O)N4CCN(c5ccccn5)CC4)nc(CC)n32)s1,–,–,–,–,–,–
O=C(Nc1c(C(=O)N2CCC(N3CCCCC3)CC2)oc2ccccc12)c1ccc(F)cc1,–,–,–,–,–,–
CC1(c2ccc(OC(F)F)cc2)NC(=O)N(CC(=O)Nc2ccc(F)cc2)C1=O (stereo not drawn),24.1,–,–,–,–,32.1
CCOc1ccc(/C=C2\CCCc3c2nc2ccccc2c3C(=O)O)cc1OC,249,–,–,–,–,78
O=C(COC(=O)c1ccc(Cl)nc1)NC1CCCCCC1,–,26.1,–,–,–,–
Cc1ccc(C(=O)c2cc([N+](=O)[O-])ccc2N2CCN(C)CC2)cc1,–,–,–,–,–,–
COc1ccc(CC(NC(C)=O)C(=O)NC2CCN(C(=O)c3ccc([N+](=O)[O-])cc3)CC2)cc1OC (stereo not drawn),–,–,–,–,–,–
SMILES,CHRM5 agonist,M4 PAM,CHRM4 antagonist,CHRM5 PAM,M5 antag,CHRM4 agonist
CCN(CC(=O)Nc1ccc2c(c1)OCCO2)C(=O)/C=C/c1cccc(OC)c1OC,25,–,–,–,–,–
CN1CCC(OC2c3ccccc3CCc3ccccc32)CC1,–,–,99.3,–,99.2,–
Cc1cc(O)c(-c2cc(O)c(C)cc2O)cc1O,–,–,27.7,–,–,–
O=C1CN(C(=O)COC(=O)c2ccccc2O)c2ccccc2N1,–,–,–,–,–,–
CCN(CC)S(=O)(=O)c1cccc(NC(=O)/C=C/c2ccc([N+](=O)[O-])cc2)c1,–,–,–,–,–,–
Cc1cc(=O)[nH]c(SCC(=O)N2CCN(C(c3ccccc3)c3ccccc3)CC2)n1,–,–,–,–,32,–
N#Cc1ccc(C(=O)OCC(=O)Nc2cccc(S(=O)(=O)N3CCCCC3)c2)cc1,–,–,–,–,–,–

# Source: PubChem BioAssay (The Scripps Research Institute Molecular Screening Center)
